Data taken from ChEMBL document CHEMBL3632558, “Synthesis, antimycobacterial and antibacterial activity of l-[(1R,2S)-2-fluorocyclopropyl]naphthyridone derivatives containing an oxime-functionalized pyrrolidine moiety” (2015).
Values after ≈ are worked out from the molar mass of the structure shown.

Columns and labels:
Format in all cases: functional
Enterococcus faecalis [1] = experiment: Antibacterial activity against Enterococcus faecalis 14-2 after 18 to 24 hrs
Summary of the method: (§1)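 MIC by standard NCCLS reference procedure (M100-S11); lowest concentration of compound inhibiting visible bacterial growth after incubation at 35 °C for 18–24 h, read as complete inhibition of growth. Ciprofloxacin, levofloxacin and moxifloxacin run alongside as reference agents.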

Enterococcus faecium [2] = experiment: Antibacterial activity against Enterococcus faecium 14-1 after 18 to 24 hrs; summary of the method: as §1
Enterococcus faecium [3] = experiment: Antibacterial activity against Enterococcus faecium 14-2 after 18 to 24 hrs; summary of the method: as §1
Enterococcus faecium [4] = experiment: Antibacterial activity against Enterococcus faecium 14-5 after 18 to 24 hrs; summary of the method: as §1
Enterococcus faecium [5] = experiment: Antibacterial activity against Enterococcus faecium 14-6 after 18 to 24 hrs; summary of the method: as §1
[6] = test system: Mycobacterium tuberculosis; experiment: Antimycobacterial activity against Mycobacterium tuberculosis H37Rv ATCC 27294 by alamar blue assay
Summary of the method: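 Microplate Alamar Blue Assay; MIC is the lowest concentration giving ≥90% reduction in fluorescence relative to the mean of replicate bacterium-only controls. MDR strain 6133 is resistant to isoniazid and rifampicin.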

Escherichia coli [7] = experiment: Antibacterial activity against Escherichia coli ATCC 25922 after 18 to 24 hrs; summary of the method: as §1
Escherichia coli [8] = experiment: Antibacterial activity against ESBL-positive Escherichia coli 14-1 after 18 to 24 hrs; summary of the method: as §1
Escherichia coli [9] = experiment: Antibacterial activity against ESBL-positive Escherichia coli 14-2 after 18 to 24 hrs; summary of the method: as §1
Escherichia coli [10] = experiment: Antibacterial activity against Escherichia coli 14-1 after 18 to 24 hrs; summary of the method: as §1
Escherichia coli [11] = experiment: Antibacterial activity against Escherichia coli 14-2 after 18 to 24 hrs; summary of the method: as §1
Klebsiella pneumoniae [12] = experiment: Antibacterial activity against ESBL-positive Klebsiella pneumoniae 14-17 after 18 to 24 hrs; summary of the method: as §1
Klebsiella pneumoniae [13] = experiment: Antibacterial activity against ESBL-positive Klebsiella pneumoniae 14-18 after 18 to 24 hrs; summary of the method: as §1
Klebsiella pneumoniae [14] = experiment: Antibacterial activity against ESBL-positive Klebsiella pneumoniae 14-19 after 18 to 24 hrs; summary of the method: as §1
Klebsiella pneumoniae [15] = experiment: Antibacterial activity against Klebsiella pneumoniae 14-1 after 18 to 24 hrs; summary of the method: as §1
Klebsiella pneumoniae [16] = experiment: Antibacterial activity against Klebsiella pneumoniae 14-2 after 18 to 24 hrs; summary of the method: as §1
Klebsiella pneumoniae [17] = experiment: Antibacterial activity against Klebsiella pneumoniae 14-3 after 18 to 24 hrs; summary of the method: as §1
Klebsiella pneumoniae [18] = experiment: Antibacterial activity against Klebsiella pneumoniae 14-4 after 18 to 24 hrs; summary of the method: as §1
Pseudomonas aeruginosa [19] = experiment: Antibacterial activity against Pseudomonas aeruginosa ATCC 27853 after 18 to 24 hrs; summary of the method: as §1
Pseudomonas aeruginosa [20] = experiment: Antibacterial activity against Pseudomonas aeruginosa 14-9 after 18 to 24 hrs; summary of the method: as §1
Pseudomonas aeruginosa [21] = experiment: Antibacterial activity against Pseudomonas aeruginosa 14-14 after 18 to 24 hrs; summary of the method: as §1
Pseudomonas aeruginosa [22] = experiment: Antibacterial activity against Pseudomonas aeruginosa 14-15 after 18 to 24 hrs; summary of the method: as §1
Pseudomonas aeruginosa [23] = experiment: Antibacterial activity against Pseudomonas aeruginosa 14-16 after 18 to 24 hrs; summary of the method: as §1
Pseudomonas aeruginosa [24] = experiment: Antibacterial activity against Pseudomonas aeruginosa 14-19 after 18 to 24 hrs; summary of the method: as §1
Staphylococcus aureus [25] = experiment: Antibacterial activity against Staphylococcus aureus CMCC 26003 after 18 to 24 hrs; summary of the method: as §1
Staphylococcus aureus [26] = experiment: Antibacterial activity against methicillin-sensitive Staphylococcus aureus 14-1 after 18 to 24 hrs; summary of the method: as §1
Staphylococcus aureus [27] = experiment: Antibacterial activity against methicillin-sensitive Staphylococcus aureus 14-2 after 18 to 24 hrs; summary of the method: as §1
Staphylococcus aureus [28] = experiment: Antibacterial activity against methicillin-sensitive Staphylococcus aureus 14-3 after 18 to 24 hrs; summary of the method: as §1
Staphylococcus aureus [29] = experiment: Antibacterial activity against methicillin-sensitive Staphylococcus aureus 14-4 after 18 to 24 hrs; summary of the method: as §1
Staphylococcus aureus [30] = experiment: Antibacterial activity against methicillin-resistant Staphylococcus aureus 14-4 after 18 to 24 hrs
Staphylococcus aureus [31] = experiment: Antibacterial activity against methicillin-resistant Staphylococcus aureus 14-5 after 18 to 24 hrs
[32] = test system: Staphylococcus epidermidis; experiment: Antibacterial activity against methicillin-sensitive Staphylococcus epidermidis 14-2 after 18 to 24 hrs; summary of the method: as §1
[33] = test system: Staphylococcus epidermidis; experiment: Antibacterial activity against methicillin-resistant Staphylococcus epidermidis 14-21 after 18 to 24 hrs
[34] = test system: Staphylococcus epidermidis; experiment: Antibacterial activity against methicillin-resistant Staphylococcus epidermidis 14-22 after 18 to 24 hrs
[35] = test system: Staphylococcus epidermidis; experiment: Antibacterial activity against methicillin-resistant Staphylococcus epidermidis 14-37 after 18 to 24 hrs
[36] = test system: Staphylococcus epidermidis; experiment: Antibacterial activity against methicillin-resistant Staphylococcus epidermidis 14-39 after 18 to 24 hrs
Streptococcus pneumoniae = experiment: Antibacterial activity against Streptococcus pneumoniae ATCC 19615 after 18 to 24 hrs; summary of the method: as §1
Enterococcus faecalis [37] = experiment: Antibacterial activity against Enterococcus faecalis 14-1 after 18 to 24 hrs; summary of the method: as §1

Structure (SMILES)	MIC (Enterococcus faecalis [1])	MIC (Enterococcus faecium [2])	MIC (Enterococcus faecium [3])	MIC (Enterococcus faecium [4])	MIC (Enterococcus faecium [5])	MIC90 [6]	MIC (Escherichia coli [7])	MIC (Escherichia coli [8])	MIC (Escherichia coli [9])	MIC (Escherichia coli [10])	MIC (Escherichia coli [11])	MIC (Klebsiella pneumoniae [12])	MIC (Klebsiella pneumoniae [13])	MIC (Klebsiella pneumoniae [14])	MIC (Klebsiella pneumoniae [15])	MIC (Klebsiella pneumoniae [16])	MIC (Klebsiella pneumoniae [17])	MIC (Klebsiella pneumoniae [18])	MIC (Pseudomonas aeruginosa [19])	MIC (Pseudomonas aeruginosa [20])	also measured
CO/N=C1\CN(c2nc3c(cc2F)c(=O)c(C(=O)O)cn3[C@@H]2C[C@@H]2F)CC1N (stereo partly specified)	2 µg/mL (≈ 5.08 µM)	128 µg/mL (≈ 325 µM)	128 µg/mL (≈ 325 µM)	128 µg/mL (≈ 325 µM)	> 128 µg/mL	0.867 µg/mL (≈ 2.2 µM)	0.25 µg/mL (≈ 0.636 µM)	16 µg/mL (≈ 40.7 µM)	> 128 µg/mL	128 µg/mL (≈ 325 µM)	128 µg/mL (≈ 325 µM)	8 µg/mL (≈ 20.3 µM)	8 µg/mL (≈ 20.3 µM)	> 128 µg/mL	> 128 µg/mL	128 µg/mL (≈ 325 µM)	> 128 µg/mL	128 µg/mL (≈ 325 µM)	4 µg/mL (≈ 10.2 µM)	8 µg/mL (≈ 20.3 µM)	MIC (Pseudomonas aeruginosa [21]): 8 µg/mL (≈ 20.3 µM); MIC (Pseudomonas aeruginosa [22]): 8 µg/mL (≈ 20.3 µM); MIC (Pseudomonas aeruginosa [23]): 8 µg/mL (≈ 20.3 µM); MIC (Pseudomonas aeruginosa [24]): 8 µg/mL (≈ 20.3 µM); MIC (Staphylococcus aureus [25]): 0.5 µg/mL (≈ 1.27 µM); MIC (Staphylococcus aureus [26]): 32 µg/mL (≈ 81.4 µM); MIC (Staphylococcus aureus [27]): 0.5 µg/mL (≈ 1.27 µM); MIC (Staphylococcus aureus [28]): 1 µg/mL (≈ 2.54 µM); MIC (Staphylococcus aureus [29]): 1 µg/mL (≈ 2.54 µM); MIC (Staphylococcus aureus [30]): 128 µg/mL (≈ 325 µM); MIC (Staphylococcus aureus [31]): 64 µg/mL (≈ 163 µM); MIC [32]: 128 µg/mL (≈ 325 µM); MIC [33]: 64 µg/mL (≈ 163 µM); MIC [34]: 32 µg/mL (≈ 81.4 µM); MIC [35]: 32 µg/mL (≈ 81.4 µM); MIC [36]: 64 µg/mL (≈ 163 µM); MIC (Streptococcus pneumoniae): 0.25 µg/mL (≈ 0.636 µM); MIC (Enterococcus faecalis [37]): 128 µg/mL (≈ 325 µM)
NC1CN(c2nc3c(cc2F)c(=O)c(C(=O)O)cn3[C@@H]2C[C@@H]2F)C/C1=N\OCc1ccccc1 (stereo partly specified)	1 µg/mL (≈ 2.13 µM)	64 µg/mL (≈ 136 µM)	64 µg/mL (≈ 136 µM)	128 µg/mL (≈ 273 µM)	> 128 µg/mL	1.92 µg/mL (≈ 4.09 µM)	0.5 µg/mL (≈ 1.07 µM)	128 µg/mL (≈ 273 µM)	> 128 µg/mL	> 128 µg/mL	> 128 µg/mL	32 µg/mL (≈ 68.2 µM)	32 µg/mL (≈ 68.2 µM)	> 128 µg/mL	> 128 µg/mL	> 128 µg/mL	> 128 µg/mL	> 128 µg/mL	16 µg/mL (≈ 34.1 µM)	32 µg/mL (≈ 68.2 µM)	MIC (Pseudomonas aeruginosa [21]): 32 µg/mL (≈ 68.2 µM); MIC (Pseudomonas aeruginosa [22]): 32 µg/mL (≈ 68.2 µM); MIC (Pseudomonas aeruginosa [23]): 32 µg/mL (≈ 68.2 µM); MIC (Pseudomonas aeruginosa [24]): 32 µg/mL (≈ 68.2 µM); MIC (Staphylococcus aureus [25]): < 0.008 µg/mL; MIC (Staphylococcus aureus [26]): 16 µg/mL (≈ 34.1 µM); MIC (Staphylococcus aureus [27]): < 0.008 µg/mL; MIC (Staphylococcus aureus [28]): 0.5 µg/mL (≈ 1.07 µM); MIC (Staphylococcus aureus [29]): 1 µg/mL (≈ 2.13 µM); MIC (Staphylococcus aureus [30]): 32 µg/mL (≈ 68.2 µM); MIC (Staphylococcus aureus [31]): 64 µg/mL (≈ 136 µM); MIC [32]: 64 µg/mL (≈ 136 µM); MIC [33]: 32 µg/mL (≈ 68.2 µM); MIC [34]: 32 µg/mL (≈ 68.2 µM); MIC [35]: 64 µg/mL (≈ 136 µM); MIC [36]: 64 µg/mL (≈ 136 µM); MIC (Streptococcus pneumoniae): 0.5 µg/mL (≈ 1.07 µM); MIC (Enterococcus faecalis [37]): 64 µg/mL (≈ 136 µM)
